The values below come from ChEMBL document CHEMBL3352507, “Preparation and antimalarial activity of a novel class of carbohydrate-derived, fused thiochromans” (Eur J Med Chem, 2014).

Series [1] relates to Plasmodium falciparum. Briefly: Antimalarial activity against Plasmodium falciparum FCR3 after 48 hrs by parasite lactate dehydrogenase assay. The format is functional, organism-based. Particulars: FCR3, 48 h. The method, boiled down:
(§1)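 Parasite survival read by parasite lactate dehydrogenase (pLDH) assay. Single-concentration prescreen at […]; compounds with 0–15% survival were taken to dose–response. Ten three-fold serial dilutions in triplicate, incubated 48 h in a gassed airtight box, developed with NBT/PES. IC50 from sigmoidal curve of % survival relative to control against log concentration.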

The nature of series [2]: Cytotoxicity against human WI38 cells assessed as cell viability at 0.01 uM after 48 hrs by SRB assay. The format is cell-based, WI-38. The following applies: read-out: Activity. The essentials:
(§2)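 WI-38 fibroblasts (passages 21–50) were seeded at 10 000 cells/well for 24 h, then exposed for 48 h to compound dissolved in DMSO and diluted in medium. Viable cells were fixed with cold 50% trichloroacetic acid and stained with sulforhodamine B. Bound dye was extracted with 10 mM Tris base and read at 540 nm. Viability relative to drug-free cells.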

Series [3] can be described thus: Cytotoxicity against human WI38 cells assessed as cell viability at 1 uM after 48 hrs by SRB assay. It is filed as cell-based, WI-38. Particulars: read-out: Activity. The essentials: as §2
(In general: In SRB staining, fixed cells bind dye roughly in proportion to their protein.)

Series [4] relates to Plasmodium falciparum. Briefly: Antimalarial activity against Plasmodium falciparum 3D7 after 48 hrs by parasite lactate dehydrogenase assay. It is filed as functional, organism-based. Particulars: 3D7, 48 h. The essentials: as §1
A short description of series [5]: Cytotoxicity against human WI38 cells assessed as cell viability at 0.1 uM after 48 hrs by SRB assay. The format is cell-based, WI-38. The following applies: read-out: Activity. The essentials:
as §2

A short description of series [6]: Cytotoxicity against human WI38 cells after 48 hrs by SRB assay. The format is cell-based. The following applies: WI-38, 48 h. The essentials:
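WI-38 human fetal lung fibroblasts (passages 21–50) in EMEM with 10% FBS, 2 mM L-glutamine and gentamicin, at 37 °C and 5% CO2. Seeded at 10 000 cells/well, grown 24 h, then given compound in DMSO diluted in medium to 5 concentrations for 48 h. Cells were fixed with cold 50% TCA and stained with SRB, and dye was read at 540 nm. IC50 by non-linear regression against untreated controls.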

A short description of series [7]: Cytotoxicity against human WI38 cells assessed as cell viability at 10 uM after 48 hrs by SRB assay. It is filed as cell-based, WI-38. The following applies: read-out: Activity. The method, boiled down: as §2
The nature of series [8]: Cytotoxicity against human WI38 cells assessed as cell viability at 100 uM after 48 hrs by SRB assay. The following applies: read-out: Activity. The format is cell-based, WI-38. The method, boiled down: as §2

pIC50: −log10 of the molar value. Where only a bound is given, the exact number is not on record here.

For the compound `COc1ccc2c(c1)[C@H]1O[C@H](COCc3ccccc3)[C@@H](OCc3ccccc3)[C@H](OCc3ccccc3)[C@H]1C[S@@+]2[O-]`, the pIC50 in series [1] is 5.68; in series [4], 5.66; in series [6], 5.06. Moreover, the viability at 48 h, 0.01 µM in series [2] is 97.4%. In addition, the viability at 48 h, 1 µM in series [3] was 97.2%. Also, the viability at 48 h, 0.1 µM in series [5] worked out at 98%. Also, in series [7], the viability at 48 h, 10 µM turned out to be 55.4%. Besides, the viability at 48 h, 100 µM in series [8] is 27.2%.
As to `[O-][S@+]1C[C@@H]2[C@@H](OCc3ccccc3)[C@H](OCc3ccccc3)[C@@H](COCc3ccccc3)O[C@@H]2c2c1ccc1ccccc21`, the pIC50 in series [1] was 5.66; in series [4] it was 5.59; in series [6], below 4.00. For the same compound, in series [2], the viability at 48 h, 0.01 µM came out at 101%. The viability at 48 h, 1 µM in series [3] was determined as 96.7%. Also, the viability at 48 h, 0.1 µM in series [5] came to 98.5%. For the same compound, the viability at 48 h, 10 µM in series [7] turned out to be 94.5%. Further, in series [8], the viability at 48 h, 100 µM was determined as 79.4%.
Turning to `Cc1cccc2c1SC[C@@H]1[C@@H](OCc3ccccc3)[C@H](OCc3ccccc3)[C@@H](COCc3ccccc3)O[C@H]21`, the negative logarithm of the IC50 (pIC50) in series [1] was 5.65; in series [4], below 4.00; in series [6], below 4.00. For the same compound, the viability at 48 h, 0.01 µM in series [2] came to 103%. The viability at 48 h, 1 µM in series [3] was found to be 97.5%. In addition, the viability at 48 h, 0.1 µM in series [5] stood at 99.5%. Also, the viability at 48 h, 10 µM in series [7] came to 85.4%. Besides, in series [8], the viability at 48 h, 100 µM came to 68.8%.
As to `Cc1cccc2c1[S@@+]([O-])C[C@@H]1[C@@H](OCc3ccccc3)[C@H](OCc3ccccc3)[C@@H](COCc3ccccc3)O[C@H]21`, the pIC50 in series [1] was 5.56; in series [4], 5.38; in series [6], below 4.00. Moreover, in series [2], the viability at 48 h, 0.01 µM turned out to be 102%. Besides, in series [3], the viability at 48 h, 1 µM was 99.2%. Further, the viability at 48 h, 0.1 µM in series [5] came to 99.5%. In addition, the viability at 48 h, 10 µM in series [7] is 84.7%. In addition, in series [8], the viability at 48 h, 100 µM was 67.1%.
For `CC(C)(C)c1ccc2c(c1)[C@H]1O[C@H](COCc3ccccc3)[C@@H](OCc3ccccc3)[C@H](OCc3ccccc3)[C@H]1CS2(=O)=O`, the pIC50 is 6.55 in series [1], 6.41 in series [4] and below 4.00 in series [6]. In series [2], the viability at 48 h, 0.01 µM came to 96.7%. Further, the viability at 48 h, 1 µM in series [3] was determined as 92.7%. For the same compound, the viability at 48 h, 0.1 µM in series [5] came out at 96.3%. The viability at 48 h, 10 µM in series [7] was determined as 91%. Moreover, the viability at 48 h, 100 µM in series [8] is 71.7%.
For the compound `Cc1cccc2c1[S@+]([O-])C[C@@H]1[C@@H](OCc3ccccc3)[C@H](OCc3ccccc3)[C@@H](COCc3ccccc3)O[C@H]21`, the pIC50 in series [1] was 5.36; in series [4], 5.20; in series [6], below 4.00. Moreover, the viability at 48 h, 0.01 µM in series [2] came to 101%. In addition, the viability at 48 h, 1 µM in series [3] is 95.5%. Moreover, the viability at 48 h, 0.1 µM in series [5] stood at 99.3%. For the same compound, the viability at 48 h, 10 µM in series [7] came out at 88.2%. Besides, the viability at 48 h, 100 µM in series [8] was determined as 52.5%.
Consider `O=S1(=O)C[C@@H]2[C@@H](OCc3ccccc3)[C@H](OCc3ccccc3)[C@@H](COCc3ccccc3)O[C@@H]2c2ccccc21`, for which the pIC50 in series [1] was 5.40; in series [4], below 4.00; in series [6] it was below 4.00. Further, in series [2], the viability at 48 h, 0.01 µM worked out at 97.8%. Further, the viability at 48 h, 1 µM in series [3] was 97%. Also, the viability at 48 h, 0.1 µM in series [5] worked out at 97%. Besides, the viability at 48 h, 10 µM in series [7] was 92.4%. Also, the viability at 48 h, 100 µM in series [8] amounted to 67.8%.

As usually defined, the pIC50 is the negative decadic logarithm of the IC50, by convention in mol/L.
